ChEMBL document CHEMBL4342520, “Discovery, Structure-Activity Relationship, and Biological Activity of Histone-Competitive Inhibitors of Histone Acetyltransferases P300/CBP” (J Med Chem, 2020)
Calls of active or inactive are those of the source. No cut-off for these calls is given here.

How the values were obtained:
[1] = target: T1, Histone acetyltransferase p300 (Homo sapiens, UniProt Q09472); assay: (§1) Inhibition of recombinant human GST-tagged p300 HAT domain (1195 to 1673 residues) expressed in Escherichia coli BL21 codon plus cells at 10 uM using Histone H3 peptide (1 to 21) and [3H]acetyl-CoA as substrate preincubated with enzyme for 10 mins followed by substrate addition and measured after 30 mins by scintillation counting method relative to control
T1 sequence (Q09472 whole entry, the tested form may be a part): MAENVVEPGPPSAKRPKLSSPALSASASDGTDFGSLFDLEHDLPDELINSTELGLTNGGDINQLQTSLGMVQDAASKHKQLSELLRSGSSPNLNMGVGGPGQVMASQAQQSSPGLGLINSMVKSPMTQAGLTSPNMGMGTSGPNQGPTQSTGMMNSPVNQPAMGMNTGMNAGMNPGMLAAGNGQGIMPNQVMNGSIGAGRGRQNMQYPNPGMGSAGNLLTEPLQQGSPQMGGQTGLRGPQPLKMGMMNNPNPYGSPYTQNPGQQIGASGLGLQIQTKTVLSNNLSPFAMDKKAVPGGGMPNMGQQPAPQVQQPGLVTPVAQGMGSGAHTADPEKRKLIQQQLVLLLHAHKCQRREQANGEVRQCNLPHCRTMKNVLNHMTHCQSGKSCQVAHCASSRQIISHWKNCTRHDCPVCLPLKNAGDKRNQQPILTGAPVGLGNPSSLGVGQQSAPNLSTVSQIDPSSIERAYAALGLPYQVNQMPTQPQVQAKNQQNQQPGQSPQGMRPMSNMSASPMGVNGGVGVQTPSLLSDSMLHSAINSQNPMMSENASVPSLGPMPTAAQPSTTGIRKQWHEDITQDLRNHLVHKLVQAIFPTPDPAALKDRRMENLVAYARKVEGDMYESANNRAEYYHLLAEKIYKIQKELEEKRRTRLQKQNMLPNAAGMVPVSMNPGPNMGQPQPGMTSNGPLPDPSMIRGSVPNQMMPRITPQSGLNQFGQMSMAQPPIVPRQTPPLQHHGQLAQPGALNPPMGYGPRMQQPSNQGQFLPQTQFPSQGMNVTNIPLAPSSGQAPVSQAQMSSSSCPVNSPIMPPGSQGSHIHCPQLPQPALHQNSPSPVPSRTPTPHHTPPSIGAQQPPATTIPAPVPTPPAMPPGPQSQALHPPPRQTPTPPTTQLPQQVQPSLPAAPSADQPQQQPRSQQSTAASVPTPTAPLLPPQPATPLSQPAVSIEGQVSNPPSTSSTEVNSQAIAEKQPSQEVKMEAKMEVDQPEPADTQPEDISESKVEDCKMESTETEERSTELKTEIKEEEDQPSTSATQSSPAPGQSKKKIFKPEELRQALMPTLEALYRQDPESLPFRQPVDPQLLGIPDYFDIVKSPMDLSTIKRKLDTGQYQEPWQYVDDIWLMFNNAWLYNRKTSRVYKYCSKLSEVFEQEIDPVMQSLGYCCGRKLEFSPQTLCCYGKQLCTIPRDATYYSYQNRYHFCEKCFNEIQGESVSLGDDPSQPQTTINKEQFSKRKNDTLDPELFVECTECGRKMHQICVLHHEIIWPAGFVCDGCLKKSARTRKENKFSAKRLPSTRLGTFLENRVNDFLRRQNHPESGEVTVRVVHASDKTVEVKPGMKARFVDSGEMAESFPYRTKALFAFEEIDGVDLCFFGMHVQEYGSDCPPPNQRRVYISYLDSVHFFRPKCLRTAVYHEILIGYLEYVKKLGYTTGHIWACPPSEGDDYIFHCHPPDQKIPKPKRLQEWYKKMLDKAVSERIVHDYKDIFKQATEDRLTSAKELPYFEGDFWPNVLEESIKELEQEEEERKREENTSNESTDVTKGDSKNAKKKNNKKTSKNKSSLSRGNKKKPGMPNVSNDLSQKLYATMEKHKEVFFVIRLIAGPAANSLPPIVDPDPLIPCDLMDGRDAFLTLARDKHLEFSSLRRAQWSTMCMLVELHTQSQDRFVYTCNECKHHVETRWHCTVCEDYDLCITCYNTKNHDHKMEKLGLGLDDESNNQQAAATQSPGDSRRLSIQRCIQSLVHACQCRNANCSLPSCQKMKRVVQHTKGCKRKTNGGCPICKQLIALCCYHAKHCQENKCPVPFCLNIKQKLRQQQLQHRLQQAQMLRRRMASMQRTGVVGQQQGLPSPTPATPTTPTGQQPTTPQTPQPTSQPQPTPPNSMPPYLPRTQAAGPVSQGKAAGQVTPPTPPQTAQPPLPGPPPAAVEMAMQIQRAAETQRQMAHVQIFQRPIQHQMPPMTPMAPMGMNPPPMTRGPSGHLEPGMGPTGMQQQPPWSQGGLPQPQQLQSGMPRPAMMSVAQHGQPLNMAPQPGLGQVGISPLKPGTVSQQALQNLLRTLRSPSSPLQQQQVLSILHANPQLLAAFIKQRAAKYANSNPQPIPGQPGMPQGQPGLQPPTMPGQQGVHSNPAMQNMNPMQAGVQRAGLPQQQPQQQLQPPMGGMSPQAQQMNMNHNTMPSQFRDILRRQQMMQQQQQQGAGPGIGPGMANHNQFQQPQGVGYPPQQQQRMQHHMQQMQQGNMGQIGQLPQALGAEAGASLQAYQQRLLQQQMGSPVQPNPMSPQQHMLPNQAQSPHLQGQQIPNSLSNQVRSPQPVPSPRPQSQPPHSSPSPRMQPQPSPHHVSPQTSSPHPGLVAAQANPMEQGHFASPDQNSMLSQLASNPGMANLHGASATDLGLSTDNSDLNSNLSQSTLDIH

[2] = target: T1, Histone acetyltransferase p300; assay: as §1, with “cells” for “cells at 10 uM”, “method” for “method relative to control”
Summary of the method: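 The compound (100 nM to 10 µM) was preincubated with p300-HAT (10 nM) for 10 min at 25 °C in 50 mM phosphate buffer pH 7.0 with 0.01% Brij-35. Incorporation of [3H]acetyl from Ac-CoA into histone H3 (1-21) peptide was captured on filter paper, washed with 50 mM NaHCO3 and counted by scintillation. IC50 came from a sigmoidal dose-response fit, mean of at least three experiments.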

[3] = tested on: Kasumi 1; assay: Antiproliferative activity against human Kasumi-1 cells assessed as reduction in cell viability incubated for 5 days by XTT assay; conditions: Kasumi 1, 120 h
[4] = Antiproliferative activity against human MDAPanc28 cells assessed as reduction in cell viability incubated for 5 days by MTT assay; conditions: MDA-Panc-28, 120 h
[5] = tested on: MCF7; assay: Antiproliferative activity against human MCF7 cells assessed as reduction in cell viability incubated for 6 days by Celigo-insitu cell cytometer analysis; conditions: MCF7, 144 h
[6] = target: T2, CREB-binding protein/Histone acetyltransferase p300 (Homo sapiens) (UniProt Q09472+Q92793); assay: Inhibition of p300/CBP HAT domain in human Kasumi-1 cells assessed as reduction in H3K18 acetylation at 5 to 10 uM incubated for 12 hrs by Western blot analysis; format: cell-based
T2 sequence (Q09472 whole entry, looked up, the tested form may be a part): as the sequence (Q09472 whole entry, the tested form may be a part) above
T2 sequence (Q92793 whole entry, looked up, the tested form may be a part): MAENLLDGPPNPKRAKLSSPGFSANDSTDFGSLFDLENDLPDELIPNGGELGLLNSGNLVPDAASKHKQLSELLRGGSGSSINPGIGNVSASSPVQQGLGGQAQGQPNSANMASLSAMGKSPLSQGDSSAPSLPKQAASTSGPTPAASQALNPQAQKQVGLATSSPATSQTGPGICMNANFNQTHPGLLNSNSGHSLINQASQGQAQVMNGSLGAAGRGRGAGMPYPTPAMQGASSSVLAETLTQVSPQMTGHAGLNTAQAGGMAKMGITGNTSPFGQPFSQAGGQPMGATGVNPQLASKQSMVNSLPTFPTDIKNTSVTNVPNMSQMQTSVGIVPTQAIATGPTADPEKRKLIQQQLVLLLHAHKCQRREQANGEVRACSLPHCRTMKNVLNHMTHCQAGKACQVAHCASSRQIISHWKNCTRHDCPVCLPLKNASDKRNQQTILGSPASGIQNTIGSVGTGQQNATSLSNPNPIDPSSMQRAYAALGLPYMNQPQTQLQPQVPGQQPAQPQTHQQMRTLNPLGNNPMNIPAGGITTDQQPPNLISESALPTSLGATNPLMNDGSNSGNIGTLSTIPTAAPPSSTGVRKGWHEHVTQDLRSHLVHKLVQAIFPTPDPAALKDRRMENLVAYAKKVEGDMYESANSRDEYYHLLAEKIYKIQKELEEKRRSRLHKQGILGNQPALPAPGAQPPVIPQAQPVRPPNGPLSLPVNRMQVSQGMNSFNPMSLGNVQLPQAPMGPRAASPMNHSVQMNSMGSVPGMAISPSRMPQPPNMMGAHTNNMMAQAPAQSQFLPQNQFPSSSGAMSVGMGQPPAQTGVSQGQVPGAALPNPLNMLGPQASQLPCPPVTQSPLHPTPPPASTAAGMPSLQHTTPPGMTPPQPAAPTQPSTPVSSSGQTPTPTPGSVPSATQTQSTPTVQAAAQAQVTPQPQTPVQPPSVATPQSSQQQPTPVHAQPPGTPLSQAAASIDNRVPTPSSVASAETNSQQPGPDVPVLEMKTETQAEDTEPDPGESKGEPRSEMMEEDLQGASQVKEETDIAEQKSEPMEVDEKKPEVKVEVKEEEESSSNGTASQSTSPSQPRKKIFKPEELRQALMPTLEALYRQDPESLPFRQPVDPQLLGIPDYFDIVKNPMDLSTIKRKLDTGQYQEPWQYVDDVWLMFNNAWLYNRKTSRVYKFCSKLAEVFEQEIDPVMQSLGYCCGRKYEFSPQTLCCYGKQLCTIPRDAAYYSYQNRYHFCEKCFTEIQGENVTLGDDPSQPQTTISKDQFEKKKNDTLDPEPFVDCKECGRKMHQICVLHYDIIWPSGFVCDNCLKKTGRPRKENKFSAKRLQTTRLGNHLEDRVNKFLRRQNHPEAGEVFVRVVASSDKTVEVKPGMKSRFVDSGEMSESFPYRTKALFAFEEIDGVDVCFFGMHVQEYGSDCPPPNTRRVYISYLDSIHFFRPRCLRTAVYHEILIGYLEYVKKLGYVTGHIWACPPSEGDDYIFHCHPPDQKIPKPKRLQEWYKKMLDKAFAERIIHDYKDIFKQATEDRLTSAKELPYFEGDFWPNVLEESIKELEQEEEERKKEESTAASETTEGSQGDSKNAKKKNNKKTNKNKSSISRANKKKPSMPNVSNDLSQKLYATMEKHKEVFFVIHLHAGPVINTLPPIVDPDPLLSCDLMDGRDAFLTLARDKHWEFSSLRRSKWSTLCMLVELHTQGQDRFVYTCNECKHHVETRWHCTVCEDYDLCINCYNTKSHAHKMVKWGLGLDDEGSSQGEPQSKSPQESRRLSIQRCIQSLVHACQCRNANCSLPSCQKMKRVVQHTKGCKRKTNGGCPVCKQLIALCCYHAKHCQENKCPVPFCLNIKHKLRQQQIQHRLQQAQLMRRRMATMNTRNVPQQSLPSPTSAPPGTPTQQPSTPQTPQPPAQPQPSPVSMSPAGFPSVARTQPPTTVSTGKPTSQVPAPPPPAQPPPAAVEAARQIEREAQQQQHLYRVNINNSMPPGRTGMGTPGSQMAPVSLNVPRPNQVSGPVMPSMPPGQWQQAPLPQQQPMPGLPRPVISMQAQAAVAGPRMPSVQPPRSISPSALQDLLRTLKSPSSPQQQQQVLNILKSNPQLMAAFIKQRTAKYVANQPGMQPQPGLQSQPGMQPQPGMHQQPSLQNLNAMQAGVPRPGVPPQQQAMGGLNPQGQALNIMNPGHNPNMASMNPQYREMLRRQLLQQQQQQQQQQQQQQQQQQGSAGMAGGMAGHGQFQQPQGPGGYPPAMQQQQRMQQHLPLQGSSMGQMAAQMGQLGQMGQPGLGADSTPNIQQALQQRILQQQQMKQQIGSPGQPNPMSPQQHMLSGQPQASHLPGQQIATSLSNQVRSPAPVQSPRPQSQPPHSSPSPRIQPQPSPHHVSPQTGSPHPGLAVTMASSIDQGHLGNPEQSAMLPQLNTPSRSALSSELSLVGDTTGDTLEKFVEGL
Summary of the method: (§2)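 Kasumi-1 cells (10^6 per well) were treated with compound at 0, 5 and 10 µM for 12 h. Total histones were extracted, and 2 µg was run on SDS-PAGE and blotted to PVDF. Blots were probed for H3K9Ac, H3K18Ac, H3K27Ac and total H3, then with an anti-rabbit IgG secondary.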

[7] = target: T1, Histone acetyltransferase p300; assay: Inhibition of His6-tagged p300 HAT domain (unknown origin) assessed as disruption of p300 and Histone H4 (1-21) peptide interaction incubated for 1 hr by Alpha assay
Summary of the method: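 Varying compound concentrations were added in PBS with 0.5% BSA for 1 h. Signal was read with excitation at 680 nm and emission at 570 nm. A biotinylated His6 peptide served as an interference counter-control. IC50 came from a sigmoidal fit.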

[8] = target: T2, CREB-binding protein/Histone acetyltransferase p300 (Homo sapiens); assay: Inhibition of p300/CBP HAT domain in human Kasumi-1 cells assessed as reduction in H3K9 acetylation at 5 to 10 uM incubated for 12 hrs by Western blot analysis; format: cell-based; summary of the method: as §2
[9] = tested on: MCF7; assay: Antiproliferative activity against human tamoxifen-resistant MCF7 cells assessed as reduction in cell viability incubated for 6 days by Celigo-insitu cell cytometer analysis; conditions: MCF7, 144 h
[10] = target: T2, CREB-binding protein/Histone acetyltransferase p300 (Homo sapiens); assay: Inhibition of p300/CBP HAT domain in human Kasumi-1 cells assessed as reduction in H3K27 acetylation at 5 to 10 uM incubated for 12 hrs by Western blot analysis; format: cell-based; summary of the method: as §2
[11] = tested on: PANC-1; assay: Antiproliferative activity against human PANC1 cells assessed as reduction in cell viability incubated for 5 days by MTT assay; conditions: PANC-1, 120 h
[12] = target: Lysine-specific histone demethylase 1A (Homo sapiens) (UniProt O60341); assay: Inhibition of LSD1 (unknown origin) at 50 uM
[13] = target: Histone acetyltransferase KAT6A (Homo sapiens, UniProt Q92794); assay: (§3) Inhibition of recombinant human GST-tagged Myst3 expressed in Escherichia coli BL21 codon plus cells using Histone H3 peptide (1 to 21) and [3H]acetyl-CoA as substrate preincubated with enzyme for 10 mins followed by substrate addition and measured after 30 mins by scintillation counting method
Summary of the method: (§4)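 CBP, PCAF and Myst3 HAT proteins were prepared like GST-p300-HAT: expressed in E. coli BL21-CodonPlus, purified on glutathione resin, then by gel filtration. Inhibition was measured in the same radiometric filter assay with [3H]Ac-CoA and histone H3 (1-21) peptide, read by scintillation counting.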

[14] = target: CREB-binding protein (Homo sapiens, UniProt Q92793); assay: as §3, with “CBP HAT domain” for “Myst3”; summary of the method: as §4
Chain of CREB-binding protein (Q92793 whole entry, the tested form may be a part): as the sequence (Q92793 whole entry, looked up, the tested form may be a part) above

[15] = target: Histone acetyltransferase KAT2B (Homo sapiens, UniProt Q92831); assay: Inhibition of recombinant human GST-tagged PCAF expressed in Escherichia coli BL21 codon plus cells using Histone H3 peptide (1 to 21) and [3H]acetyl-CoA as substrate preincubated with enzyme for 10 mins followed by substrate addition and measured after 30 mins by scintillation counting method; summary of the method: as §4
[16] = Inhibition of p300 HAT domain (1287-1652 residues) (unknown origin) harboring regulatory auto-acetylation loop deletion mutant and M1652G mutant using H4-15 peptide as substrate preincubated with enzyme and substrate for 10 mins followed by addition of [12C]acetylCoA and [14C]acetylCoA for 10 mins by phosphor-imaging analysis; set-up: species or system Homo sapiens

Compound	inhibition [1]	IC50 [2]	further results
CC(C)(C)c1ccc(-c2sc(CNCC3CCNCC3)cc2-c2ccc(CN)cc2)cc1	35%	> 10 µM	
CC(C)(C)c1ccc(-c2sc(C(=O)NCC3CCNCC3)cc2-c2ccoc2)cc1	36%	> 10 µM	
CC(C)(C)c1ccc(-c2sc(C(=O)NCC3CCNCC3)cc2-c2ccc(CN)cc2)cc1		10 µM	
NCc1ccc(-c2cc(CNCC3CCNCC3)sc2-c2ccc(CN)cc2)cc1	0%	> 10 µM	EC50 [3]: > 30 µM; EC50 [4]: > 30 µM; EC50 [5]: > 30 µM; inhibition [6]: inactive; inhibition [7]: inactive; inhibition [8]: inactive; EC50 [9]: > 30 µM; inhibition [10]: inactive; EC50 [11]: > 30 µM
c1cc(-c2ccc(-c3cc(CNCC4CCNCC4)sc3-c3ccc(-c4ccoc4)cc3)cc2)co1		1.7 µM	
CC(C)(C)c1ccc(-c2cc(C(=O)NCC3CCNCC3)sc2-c2ccc(C(C)(C)C)cc2)cc1		8.6 µM	inhibition [12]: inactive
CC(C)(C)c1ccc(-c2sc(CNCC3CCNCC3)cc2-c2ccc(-c3ccoc3)cc2)cc1		5.8 µM	
CC(C)(C)c1ccc(-c2sc(C(=O)NCC3CCNCC3)cc2-c2cccnc2)cc1	31%	> 10 µM	
c1cc(-c2ccc(-c3cc(CNCC4CCNCC4)sc3-c3ccc(CN4CCCCC4)cc3)cc2)co1		4.6 µM	
COc1ccc(-c2cc(CNCC3CCNCC3)sc2-c2ccc(OC)c(OC)c2)cc1OC	0%	> 10 µM	EC50 [3]: 18.7 µM; EC50 [4]: > 30 µM; EC50 [5]: > 30 µM; EC50 [9]: > 30 µM; EC50 [11]: > 30 µM
CC(C)(C)c1ccc(-c2cc(CNCC3CCNCC3)sc2-c2ccc(CN)cc2)cc1		2 µM	
CC(C)(C)c1ccc(-c2cc(CNCCC3CCNCC3)sc2-c2ccc(C(C)(C)C)cc2)cc1		2.2 µM	
CC(C)(C)c1ccc(-c2cc(COCC3CCNCC3)sc2-c2ccc(C(C)(C)C)cc2)cc1	0%	> 10 µM	
COc1ccc(-c2ccc(-c3cc(CNCC4CCNCC4)sc3-c3ccc(-c4ccc(OC)cc4)cc3)cc2)cc1		7.4 µM	
CC(C)(C)c1ccc(-c2cc(CNCC3CCNCC3)sc2-c2ccc(C(C)(C)C)cc2)cc1			inhibition [12]: inactive; IC50 [13]: > 50 µM; EC50 [3]: 2.6 µM; EC50 [4]: 2.8 µM; EC50 [5]: 2.8 µM; IC50 [14]: 1.2 µM; EC50 [9]: 3.4 µM; IC50 [15]: > 50 µM; EC50 [11]: 1 µM
c1cc(-c2cc(CNCC3CCNCC3)sc2-c2ccoc2)co1	23%	> 10 µM	
OCc1ccc(-c2cc(CNCC3CCNCC3)sc2-c2ccc(CO)cc2)cc1	22%	> 10 µM	
CC(C)(C)c1ccc(-c2sc(C(=O)NCC3CCNCC3)cc2-c2ccc(CN3CCNCC3)cc2)cc1	12%	> 10 µM	

Compound	inhibition [1]	IC50 [2]	further results
COc1ccc(-c2ccc(-c3cc(C(=O)NCC4CCNCC4)sc3-c3ccc(-c4ccc(OC)cc4)cc3)cc2)cc1		2.8 µM	
c1cc(-c2ccc(-c3ncc(CNCC4CCNCC4)nc3-c3ccc(-c4ccoc4)cc3)cc2)co1	25%		
CC(C)(C)c1ccc(-c2sc(C(=O)NCC3CCNCC3)cc2-c2ccc(-c3ccoc3)cc2)cc1		7.4 µM	
CC(C)(C)c1ccc(-c2csc(C(=O)NCC3CCNCC3)n2)cc1	18%		
CC(C)(C)c1ccc(-c2cc(CNCCCCCCN)sc2-c2ccc(C(C)(C)C)cc2)cc1		1.4 µM	
CC(C)(C)c1ccc(-c2sc(CNCC3CCNCC3)c(Br)c2-c2ccc(C(C)(C)C)cc2)cc1		1.8 µM	
CCCCc1ccc(-c2cc(CNCC3CCNCC3)sc2-c2ccc(CCCC)cc2)cc1	10%	> 10 µM	
CC1=NN(c2ccc(C(=O)O)cc2)C(=O)/C1=C\c1ccc(-c2cc(C)c(C)cc2[N+](=O)[O-])o1			IC50 [16]: 1.6 µM
O=C(NCC1CCNCC1)c1cc(-c2ccc(-c3ccoc3)cc2)c(-c2ccc(-c3ccoc3)cc2)s1		1.6 µM	
CC(C)(C)c1ccc(-c2cc(CN3CCNCC3)sc2-c2ccc(C(C)(C)C)cc2)cc1	5%	> 10 µM	
CC(C)(C)c1ccc(-c2cc(CNCCCN)sc2-c2ccc(C(C)(C)C)cc2)cc1		3 µM	
CC(C)(C)c1ccc(-c2cc(CNC3CCNCC3)sc2-c2ccc(C(C)(C)C)cc2)cc1		5 µM	
c1ccc(-c2cccc(-c3cc(CNCC4CCNCC4)sc3-c3cccc(-c4ccccc4)c3)c2)cc1	18%	> 10 µM	
CC(C)(C)c1ccc(-c2nc(C(=O)NCC3CCNCC3)sc2-c2ccc(C(C)(C)C)cc2)cc1		2.4 µM	
CC(C)(C)c1ccc(-c2nc(CNCC3CCNCC3)sc2-c2ccc(C(C)(C)C)cc2)cc1		8.6 µM	
CC(C)(C)c1ccc(-c2csc(CNCC3CCNCC3)n2)cc1	10%		
CC(C)(C)c1ccc(-c2cc(CN3CCOCC3)sc2-c2ccc(C(C)(C)C)cc2)cc1	20%	> 10 µM	
O=C(NCC1CCNCC1)c1cc(-c2ccc(CN3CCCCC3)cc2)c(-c2ccc(-c3ccoc3)cc2)s1		1.6 µM	
